Measured values from ChEMBL document CHEMBL3868617, “Synthesis, COX-1/2 inhibition activities and molecular docking study of isothiazolopyridine derivatives” (Bioorg Med Chem, 2017).

Assays:
[1] = biological target: T1, Prostaglandin G/H synthase 1 (Homo sapiens, UniProt P23219); assay: Inhibition of COX-1 (unknown origin) using arachidonic acid as substrate preincubated for 2 mins followed by substrate addition in presence of TMPD by spectrophotometric analysis
Outline: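 COX-1 with heme in 0.1 M Tris-HCl pH 8.0; arachidonic acid starts the reaction and the TMPD oxidation rate is read at 590 nm over 2 min.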

[2] = biological target: T2, Prostaglandin G/H synthase 2 (Homo sapiens, UniProt P35354); assay: Inhibition of COX-2 (unknown origin) using arachidonic acid as substrate preincubated for 2 mins followed by substrate addition in presence of TMPD by spectrophotometric analysis relative to control
T2 sequence (P35354 whole entry): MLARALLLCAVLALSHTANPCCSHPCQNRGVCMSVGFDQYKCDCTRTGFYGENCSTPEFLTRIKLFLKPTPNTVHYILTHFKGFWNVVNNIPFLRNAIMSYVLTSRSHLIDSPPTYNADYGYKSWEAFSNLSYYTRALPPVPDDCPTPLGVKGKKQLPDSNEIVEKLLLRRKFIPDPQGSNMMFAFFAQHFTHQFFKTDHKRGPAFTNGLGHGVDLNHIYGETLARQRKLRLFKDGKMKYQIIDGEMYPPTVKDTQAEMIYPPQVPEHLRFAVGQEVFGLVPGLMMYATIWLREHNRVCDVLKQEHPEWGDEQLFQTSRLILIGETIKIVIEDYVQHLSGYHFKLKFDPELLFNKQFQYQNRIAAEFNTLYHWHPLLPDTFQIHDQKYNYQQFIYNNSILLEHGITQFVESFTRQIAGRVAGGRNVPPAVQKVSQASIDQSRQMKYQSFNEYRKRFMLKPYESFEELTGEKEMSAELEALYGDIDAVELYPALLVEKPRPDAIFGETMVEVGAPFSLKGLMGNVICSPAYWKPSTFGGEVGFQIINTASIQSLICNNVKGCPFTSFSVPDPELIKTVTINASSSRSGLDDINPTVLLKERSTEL

Mus musculus = assay: Antinociceptive activity in Swiss albino mouse assessed as reduction in phenylbenzoquinone-induced abdominal constrictions at 1.8 to 7.8 mg/kg, ip pretreated for 25 mins followed by phenylbenzoquinone treatment measured after 5 mins by writhing test; type: functional, Abdomen; set-up: scale not given: the % may be the effect or the level left
[3] = biological target: T1, Prostaglandin G/H synthase 1; assay: Inhibition of COX-1 (unknown origin) using arachidonic acid as substrate preincubated for 10 mins followed by substrate addition in presence of TMPD by spectrophotometric analysis relative to control
Outline: (§1)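 COX-1 in 0.1 M Tris-HCl pH 8.0 with heme; colorimetric read of TMPD oxidation at 590 nm after arachidonic acid starts the reaction. Activity is taken at 10 min of incubation with compound and given as E/E0 against enzyme with solvent only (methanol, ethanol or DMSO). Triplicates; paired t test.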

[4] = biological target: T1, Prostaglandin G/H synthase 1; assay: Increase in COX-1 (unknown origin) enzyme activity using arachidonic acid as substrate preincubated for 10 mins followed by substrate addition in presence of TMPD by spectrophotometric analysis relative to control; outline: as §1

T1 sequence (P23219 whole entry): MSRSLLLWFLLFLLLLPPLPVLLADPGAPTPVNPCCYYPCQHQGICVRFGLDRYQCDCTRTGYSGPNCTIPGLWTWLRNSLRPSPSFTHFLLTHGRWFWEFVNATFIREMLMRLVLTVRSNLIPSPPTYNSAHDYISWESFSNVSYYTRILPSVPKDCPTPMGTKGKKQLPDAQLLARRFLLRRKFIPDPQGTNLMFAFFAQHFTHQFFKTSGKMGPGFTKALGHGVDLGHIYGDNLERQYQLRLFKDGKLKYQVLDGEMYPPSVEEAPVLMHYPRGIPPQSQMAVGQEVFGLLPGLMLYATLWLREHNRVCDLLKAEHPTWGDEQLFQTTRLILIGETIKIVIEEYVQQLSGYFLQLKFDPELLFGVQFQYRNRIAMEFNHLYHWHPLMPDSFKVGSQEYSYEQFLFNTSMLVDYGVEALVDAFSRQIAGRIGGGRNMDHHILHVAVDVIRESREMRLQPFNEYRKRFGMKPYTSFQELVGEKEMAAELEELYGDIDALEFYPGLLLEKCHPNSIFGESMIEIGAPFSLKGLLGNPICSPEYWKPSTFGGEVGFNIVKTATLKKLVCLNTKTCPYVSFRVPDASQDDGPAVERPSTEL

| Structure (SMILES) | IC50 ([1]; read-out: IC50) [µM] | IC50 ([2]; read-out: IC50) [µM] | IC50 ([1]; read-out: pIC50 (converted)) [µM] | IC50 ([2]; read-out: pIC50 (converted)) [µM] | inhibition [3] [%] | inhibition [1] [%] | Activity [4] [%] | Activity (Mus musculus) [%] |
| --- | --- | --- | --- | --- | --- | --- | --- | --- |
| Cc1cc(C)c2c(=O)n(CCCC(=O)N3CCN(c4ccccc4)CC3)sc2n1 | 349 | 459 | – | – | – | – | – | – |
| Cc1cc(C)c2c(=O)n(CCCN3CCN(c4cccc(Cl)c4)CC3)sc2n1 | 816 | – | 513 to 525 | – | – | – | – | >50 |
| COc1cc2c(cc1OC)CN(C(=O)CCn1sc3nc(C)cc(C)c3c1=O)CC2 | 497 | 303 | – | 288 | – | – | – | – |
| Cc1cc(C)c2c(OCCCC(=O)N3CCN(c4cccc(Cl)c4)CC3)nsc2n1 | 818 | – | 380 | 4570 | – | – | – | – |
| Cc1cc(C)c2c(=O)n(CC(=O)N3CCN(c4cccc(Cl)c4)CC3)sc2n1 | 375 | 605 | – | – | – | – | – | – |
| Cc1cc(C)c2c(OCCCC(=O)N3CCN(c4ccccc4)CC3)nsc2n1 | – | – | 1550 | – | – | – | 3 to 7 | – |
| CN1C(C(=O)Nc2ccccn2)=C(O)c2ccccc2S1(=O)=O | – | – | – | – | – | – | 11 | – |
| Cc1cc(C)c2c(=O)n(CN3CCN(C4CCCCC4)CC3)sc2n1 | – | 359 | 372 to 661 | – | – | – | 3 to 7 | >50 |
| Cc1cc(C)c2c(=O)n(CCCC(=O)N3CCN(c4cccc(Cl)c4)CC3)sc2n1 | 722 | – | – | – | – | – | – | – |

The remaining molecules from weak to strong by IC50 ([1]; read-out: IC50), led by results:

| IC50 ([1]; read-out: IC50) [µM] | IC50 ([2]; read-out: IC50) [µM] | IC50 ([1]; read-out: pIC50 (converted)) [µM] | IC50 ([2]; read-out: pIC50 (converted)) [µM] | inhibition [3] [%] | inhibition [1] [%] | Activity [4] [%] | Structure (SMILES) | Activity (Mus musculus) [%] |
| --- | --- | --- | --- | --- | --- | --- | --- | --- |
| 331 | 130 | 302 | – | – | – | – | O=C(CCn1sc2ccccc2c1=O)N1CCN(c2cccc(Cl)c2)CC1 | – |
| 248 | 269 | – | 245 | – | 25 to 40 | – | Cc1cc(C)c2c(OCCCC(=O)O)nsc2n1 | – |
| 242 | 388 | – | – | – | – | – | Cc1cc(C)c2c(=O)n(CCC(=O)N3CCN(c4cccc(Cl)c4)CC3)sc2n1 | – |
| 235 | 302 | – | – | – | 25 to 40 | – | Cc1cc(C)c2c(=O)n(CCCC(=O)O)sc2n1 | – |
| 229 | 327 | – | – | – | 25 to 40 | – | Cc1cc(C)c2c(OC(C)C(=O)O)nsc2n1 (stereo unspecified) | – |
| 219 | 494 | – | 5250 | 18 to 30 | – | – | Cc1cc(C)c2c(=O)n(CN(C)CCNc3ccccc3)sc2n1 | >50 |
| 207 | 368 | – | – | 18 to 30 | 25 to 40 | – | Cc1cc(C)c2c(=O)n(CCC(=O)N3CCN(c4ccccc4)CC3)sc2n1 | – |
| 156 | – | 141 | 1260 | 18 to 30 | 25 to 40 | – | Cc1cc(C)c2c(=O)n(CN3CCN(c4ccccc4F)CC3)sc2n1 | >50 |
| 154 | 344 | 138 | – | 18 to 30 | 25 to 40 | – | CCC(C(=O)N1CCN(c2ccccc2)CC1)n1sc2nc(C)cc(C)c2c1=O (stereo unspecified) | – |
